Data set [1] deals with T1, Vitamin D3 receptor (Homo sapiens) (UniProt P11473).
T1 sequence (whole entry): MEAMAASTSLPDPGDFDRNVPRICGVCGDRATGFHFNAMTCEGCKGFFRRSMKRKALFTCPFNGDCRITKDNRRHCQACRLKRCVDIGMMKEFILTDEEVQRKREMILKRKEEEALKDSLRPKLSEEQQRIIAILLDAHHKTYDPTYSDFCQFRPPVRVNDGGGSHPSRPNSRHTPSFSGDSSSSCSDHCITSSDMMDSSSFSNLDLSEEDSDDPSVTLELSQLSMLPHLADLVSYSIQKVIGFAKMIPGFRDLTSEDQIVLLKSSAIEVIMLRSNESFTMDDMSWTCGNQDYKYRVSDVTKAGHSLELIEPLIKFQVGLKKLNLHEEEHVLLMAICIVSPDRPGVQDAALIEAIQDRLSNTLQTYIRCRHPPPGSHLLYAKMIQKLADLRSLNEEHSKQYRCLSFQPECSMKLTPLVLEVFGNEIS
As to the kind of experiment: Agonist activity at human VDR in human MG63 cells assessed as stimulation of VDRE-mediated luciferase reporter gene activity relative to 1,25(OH)2D3. The class given is functional, cell-based. Details: concentration or dose not given beside the values. The following applies: MG-63. On the technique in general: Reporter assays use an easily measured gene product as a stand-in for the process of interest.

In data set [2] the test system is Rattus norvegicus. As to the kind of experiment: Toxicity in ovariectomized Sprague-Dawley rat osteoporosis model assessed as body weight loss at […], po administered once daily for 5 times per week. The class given is organism-based. Conditions: in vivo.
Data set [3] can be described thus: AUC (infinity) in Sprague-Dawley rat at 100 ug/kg, iv. It is filed as ADME, organism-based. Also noted: dose 100 ug/kg, time infinity, route intravenous. The following applies: plasma, 0.1 mg/kg. The method, boiled down:
(§1)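 Rats given 100 µg/kg orally or intravenously; F, T1/2, Cmax, AUCinf, MRT and total clearance derived.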

Data set [4] is described as follows: AUC (infinity) in Sprague-Dawley rat at 100 ug/kg, po. The class given is ADME, organism-based. Details: dose 100 ug/kg, time infinity, route oral. Conditions: plasma, 0.1 mg/kg. The method, boiled down: as §1
The test system of data set [5] is Rattus norvegicus. Kind of data set: Toxicity in ovariectomized Sprague-Dawley rat osteoporosis model assessed as induction of hypercalcemia at 2 ug/kg, po administered once daily for 5 times per week. The class given is organism-based. Conditions: in vivo, 0.002 mg/kg. The method, boiled down:
(§2)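 Female Sprague–Dawley rats, 8 weeks old, ovariectomized or sham-operated; from one day post-surgery, OVX groups (n = 8) given 0.22, 0.67 or 2.0 µg/kg orally in MCT vehicle (1 mL/kg), five times per week for 4 weeks. 24 h after last dose, serum calcium by autoanalyzer and distal femur BMD by dual-energy X-ray absorptiometry.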

Data set [6] in a line: Mean residence time in Sprague-Dawley rat at 100 ug/kg, iv. The class given is ADME, organism-based. Conditions: in vivo, 0.1 mg/kg. The method, boiled down:
as §1

The nature of data set [7]: Cmax in Sprague-Dawley rat at 100 ug/kg, po. It is filed as ADME, organism-based. Also noted: dose 100 ug/kg, route oral. Conditions: in vivo, 0.1 mg/kg. The method, boiled down:
as §1

Data set [8] can be described thus: Total clearance in Sprague-Dawley rat at 100 ug/kg, po. The following applies: in vivo, 0.1 mg/kg. The class given is ADME, organism-based. The method, boiled down:
as §1

Data set [9] deals with Rattus norvegicus. Kind of data set: Toxicity in ovariectomized Sprague-Dawley rat osteoporosis model assessed as body weight loss at 2 ug/kg, po administered once daily for 5 times per week. The following applies: in vivo, 0.002 mg/kg. The class given is organism-based.
The test system of data set [10] is Rattus norvegicus. Kind of data set: Toxicity in ovariectomized Sprague-Dawley rat osteoporosis model assessed as induction of hypercalcemia at […], po administered once daily for 5 times per week. It is filed as organism-based. Conditions: in vivo.
Data set [11] is described as follows: Mean residence time in Sprague-Dawley rat at 100 ug/kg, po. The class given is ADME, organism-based. The following applies: in vivo, 0.1 mg/kg. Summed up:
as §1

A short description of data set [12]: Half life in Sprague-Dawley rat at 100 ug/kg, iv. Conditions: in vivo, 0.1 mg/kg. It is filed as ADME, organism-based. The method, boiled down: as §1
Data set [13] addresses T1, Vitamin D3 receptor (Homo sapiens). As to the kind of experiment: Agonist activity at human VDR in human MG63 cells assessed as stimulation of osteocalcin production by enzyme immunoassay relative to 1,25(OH)2D3. The class given is functional, cell-based. Also noted: concentration or dose not given beside the values. Conditions: MG-63.
Data set [14] in a line: Oral bioavailability in Sprague-Dawley rat at 100 ug/kg. Conditions: in vivo, 0.1 mg/kg. The class given is ADME, organism-based. The method, boiled down: as §1
Data set [15] can be described thus: Total clearance in Sprague-Dawley rat at 100 ug/kg, iv. The class given is ADME, organism-based. Conditions: in vivo, 0.1 mg/kg. Summed up: as §1
A short description of data set [16]: Half life in Sprague-Dawley rat at 100 ug/kg, po. It is filed as ADME, organism-based. The following applies: in vivo, 0.1 mg/kg. The method, boiled down:
as §1

Data set [17] concerns Rattus norvegicus. As to the kind of experiment: Prevention of bone mineral density loss in ovariectomized Sprague-Dawley rat osteoporosis model administered orally once daily for 5 times per week. It is filed as functional, organism-based. Summed up:
as §2

Bounds are passed on as bounds.

As for `CCC(CC)(c1ccc(OCC(O)C(C)(C)C)c(C)c1)c1ccc(OC[C@@H](O)CCC(=O)O)c(C)c1` (mixture of isomers), the Activity in data set [1] was 20%; in the data set with Rattus norvegicus [2] it was “Non-toxic”; with Rattus norvegicus [5] it was “Toxic”; in the data set with Rattus norvegicus [9], “Toxic”; in the data set on Rattus norvegicus [10], “Non-toxic”; in data set [13], 484%. Further, the AUC(0-inf) – broadly, the area under the concentration-time curve extrapolated to infinity – in [3] was determined as 1150 ng·h/mL; in data set [4] it was 151 ng·h/mL. Also, the MRT (in general, the average time that molecules of a dose stay in the body) was determined as 9.2 h in data set [6] and 12.3 h in data set [11]. For the same compound, the Cmax (as a rule, the maximum level reached in the sampled fluid or tissue) in data set [7] is 11.6 ng/mL. Besides, the CL/F – broadly, the apparent clearance, not corrected for the fraction that reaches the circulation – in data set [8] is 11.5 mL/min/kg. For the same compound, the values for the half-life in data set [12] and in data set [16] were 10.6 h and 8 h, respectively. The bioavailability (usually the share of a dose that reaches the circulation, judged against a reference dose that is usually intravenous) in [14] is 13%. Besides, the clearance (as a rule, the rate of elimination divided by the concentration) in data set [15] is 1.47 mL/min/kg. Moreover, in the data set with Rattus norvegicus [17], the inhibition entry is “Dose-dependent effect”.
In the case of `CCC(CC)(c1ccc(CCC(O)C(C)(C)C)c(C)c1)c1ccc(OC[C@@H](O)CCC(=O)O)c(C)c1` (mixture of isomers), the Activity in data set [1] was determined as 52%; in data set [13], 68%.
As to `CCC(CC)(c1ccc(OCCCCC(=O)O)c(C)c1)c1ccc(OCC(O)C(C)(C)C)c(C)c1` (racemic), the Activity in data set [1] is 19%; in data set [13] it was 205%. Also, the figures for the AUC(0-inf) in [3] and in data set [4] were 32.9 ng·h/mL and 10.9 ng·h/mL, respectively. Besides, the MRT was found to be 0.5 h in [6] and 3.8 h in data set [11]. Also, the concentration in [7] peaked (Cmax) at 3.6 ng/mL. The compound further gave a CL/F in [8] of 156 mL/min/kg. For the same compound, the half-life (commonly the time needed for the level to fall by half in the phase considered) was 1.3 h in [12] and 3.1 h in data set [16]. The same compound returned a bioavailability in data set [14] of 33%. For the same compound, the clearance in data set [15] was 50.9 mL/min/kg.
`CCC(CC)(c1ccc(CCC(O)C(C)(C)C)c(C)c1)c1ccc(OCCCCC(=O)O)c(C)c1` (racemic): the Activity in data set [1] stood at 31%; in data set [13] it was 368%.
The like results for `CCC(CC)(c1ccc(CCC(O)C(C)(C)C)c(C)c1)c1ccc(OCCCCCC(=O)O)c(C)c1` (racemic) were, in that order, 16% and 168%.
As to `CCC(CC)(c1ccc(CCC(O)C(C)(C)C)c(C)c1)c1ccc(OCCCCCCC(=O)O)c(C)c1` (racemic), the Activity was determined as 2.2% in data set [1] and 9.3% in data set [13].
The corresponding values for `CCC(CC)(c1ccc(OCC(=O)O)c(C)c1)c1ccc(OCC(O)C(C)(C)C)c(C)c1` (racemic) are 1.4% and below 13%.
The like results for `CCC(CC)(c1ccc(OCCC(=O)O)c(C)c1)c1ccc(OCC(O)C(C)(C)C)c(C)c1` (racemic) were, in that order, 6.2% and 49%.
The like results for `CCC(CC)(c1ccc(OCCCC(=O)O)c(C)c1)c1ccc(OCC(O)C(C)(C)C)c(C)c1` (racemic) were, in that order, 2.6% and below 13%.

Values taken from ChEMBL document CHEMBL1811827, “Novel nonsecosteroidal vitamin D3 carboxylic acid analogs for osteoporosis, and SAR analysis” (Bioorg Med Chem, 2011).
